Assay results taken from ChEMBL document CHEMBL5724801, “EUbOPEN Chemogenomics Library - Multiplex” (2024).
“And” between values parts separate entries of the source, which are not always exact repeats. Equal values may be shown once.

Test system: U2OS
Assay: Multiplex assay against U2OS
Assay type: toxicity, cell-based
Settings: human
In short: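 On a CQ1 microscope at 37°C and 5% CO2, live cells were imaged after compound addition. They had been stained at seeding with Hoechst33342, BioTracker Green Microtubule Cytoskeleton Dye, MitoTracker Red and Annexin V Alexa Fluor 680. CellPathfinder machine-learning gating assigned cells to Hoechst high-intensity objects or normal cells, normal cells to healthy, pyknosed or fragmented nuclei, and pyknosed cells to mitotic or apoptotic. Tubulin, mitochondrial-mass and membrane-permeability phenotypes are per cents of healthy-nucleus cells.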

[1] = 12 h, 1 µM, compound concentration 1 uM
[2] = 12 h, 10 µM, compound concentration 10 uM
[3] = 24 h, 1 µM, compound concentration 1 uM
[4] = 24 h, 10 µM, compound concentration 10 uM
[5] = 48 h, 1 µM, compound concentration 1 uM
[6] = 48 h, 10 µM, compound concentration 10 uM

Structure (SMILES): Cc1cc(O)c(-c2ccc([C@@H](C)CN(C)C)cc2)c2c1[nH]c(=O)c1sccc12
- Population Apoptotic (%) [1]: 70% [middle of 4 runs]
- Population Healthy Nuclei (%) [1]: 48% and 63% and 56.09% and 62.5%
- Population Hoechst High Intensity Objects (%) [1]: 4% and 2% and 0.32% and 0%
- Population Normal (%) [1]: 95% and 97% and 99.68% and 100%
- Population Tubulin-Different-Phenotype (%) [1]: 12% and 14% and 4% and 6.67%
- Population Apoptotic (%) [2]: 64% and 69% and 40.85% and 42.19%
- Population Healthy Nuclei (%) [2]: 50% and 56% and 56.98% and 52.11%
- Population Hoechst High Intensity Objects (%) [2]: 4% and 8% and 0%
- Population Mitotic Cells (%) [2]: 35% and 30% and 59.15% and 57.81%
- Population Normal (%) [2]: 95% and 91% and 100%
- Population Pyknosed Nuclei (%) [2]: 41.28% [middle of 4 runs]
- Population Tubulin-Different-Phenotype (%) [2]: 72% and 45% and 70.41% and 64.86%
- Population Apoptotic (%) [3]: 92% [middle of 4 runs]
- Population Healthy Nuclei (%) [3]: 34% [middle of 4 runs]
- Population Hoechst High Intensity Objects (%) [3]: 8% and 6% and 0.34% and 0%
- Population Normal (%) [3]: 91% and 93% and 99.66% and 100%
- Population Tubulin-Different-Phenotype (%) [3]: 19% and 12% and 11.11% and 17.07%
- Population Apoptotic (%) [4]: 81% and 82% and 58.37% and 68.63%
- Population Healthy Nuclei (%) [4]: 31% [middle of 4 runs]
- Population Hoechst High Intensity Objects (%) [4]: 9% [middle of 4 runs]
- Population Membrane Permeable-Phenotype (%) [4]: 16% [middle of 4 runs]
- Population Mitochondria Different-Phenotype (%) [4]: 70% [middle of 4 runs]
- Population Mitotic Cells (%) [4]: 31.37% [middle of 4 runs]
- Population Normal (%) [4]: 90% and 87% and 99.35% and 100%
- Population Pyknosed Nuclei (%) [4]: 67.86% [middle of 4 runs]
- Population Tubulin-Different-Phenotype (%) [4]: 64.47% [middle of 4 runs]
- Total Cell Count [4]: 210 [middle of 4 runs]
- Population Apoptotic (%) [5]: 96% and 100% and 72.95% and 83.47%
- Population Healthy Nuclei (%) [5]: 18% [middle of 4 runs]
- Population Normal (%) [5]: 82% and 84% and 99.63% and 98.84%
- Population Tubulin-Different-Phenotype (%) [5]: 25% and 50% and 28.57%
- Total Cell Count [5]: 250 [middle of 4 runs]
- Population Apoptotic (%) [6]: 96% and 100% and 80.93% and 86.67%
- Population Healthy Nuclei (%) [6]: 17% and 13% and 14.23% and 9.84%
- Population Mitochondria Different-Phenotype (%) [6]: 45% and 50% and 33.33%
- Population Mitotic Cells (%) [6]: 13.33% [middle of 4 runs]
- Population Normal (%) [6]: 79% and 84% and 98.92% and 99.19%
- Population Pyknosed Nuclei (%) [6]: 31% and 78.47% and 86.07%
- Population Tubulin-Different-Phenotype (%) [6]: 64% [middle of 4 runs]
- Total Cell Count [6]: 220 [middle of 4 runs]

Structure (SMILES): CCn1c(-c2nc3cc(C(=O)N4CCCC(N)C4)ccc3n2C)cc2ccccc21.Cl (configuration not stated)
- Population Healthy Nuclei (%) [1]: 67% and 77% and 89.25% and 83.07%
- Population Hoechst High Intensity Objects (%) [1]: 0% and 5%
- Population Membrane Permeable-Phenotype (%) [1]: 4% [middle of 4 runs]
- Population Normal (%) [1]: 99% and 94% and 100%
- Population Tubulin-Different-Phenotype (%) [1]: 2.36% [middle of 4 runs]
- Population Apoptotic (%) [2]: 48% [middle of 4 runs]
- Population Healthy Nuclei (%) [2]: 56% and 60% and 74.57% and 67.27%
- Population Hoechst High Intensity Objects (%) [2]: 2% and 1% and 0%
- Population Mitotic Cells (%) [2]: 51% and 45% and 65.85% and 73.91%
- Population Normal (%) [2]: 97% and 98% and 100%
- Population Pyknosed Nuclei (%) [2]: 19% and 18% and 23.43% and 27.88%
- Population Tubulin-Different-Phenotype (%) [2]: 27% and 48% and 33.72% and 25.23%
- Total Cell Count [2]: 277 [middle of 4 runs]
- Population Apoptotic (%) [3]: 66% [middle of 4 runs]
- Population Healthy Nuclei (%) [3]: 68% and 92.18% and 84.19%
- Population Hoechst High Intensity Objects (%) [3]: 1% and 3% and 0.17% and 0%
- Population Normal (%) [3]: 98% and 96% and 99.83% and 100%
- Population Pyknosed Nuclei (%) [3]: 9% and 5% and 6.49% and 13.68%
- Population Apoptotic (%) [4]: 62% and 73% and 40% and 53.33%
- Population Healthy Nuclei (%) [4]: 54% and 64% and 74.61% and 71.91%
- Population Hoechst High Intensity Objects (%) [4]: 2% and 3% and 0%
- Population Mitotic Cells (%) [4]: 46.67% [middle of 4 runs]
- Population Normal (%) [4]: 97% and 96% and 100%
- Population Pyknosed Nuclei (%) [4]: 17% and 16% and 21.16% and 25.28%
- Population Tubulin-Different-Phenotype (%) [4]: 15.62% [middle of 4 runs]
- Population Apoptotic (%) [5]: 75% and 70% and 44% and 47.83%
- Population Healthy Nuclei (%) [5]: 76% and 70% and 90.93% and 86.01%
- Population Hoechst High Intensity Objects (%) [5]: 2% and 4% and 0%
- Population Membrane Permeable-Phenotype (%) [5]: 8% and 10% and 1.19% and 2.66%
- Population Mitochondria Different-Phenotype (%) [5]: 3% and 9% and 0.33% and 7.4%
- Population Mitotic Cells (%) [5]: 52.17% [middle of 4 runs]
- Population Normal (%) [5]: 97% and 95% and 100%
- Population Pyknosed Nuclei (%) [5]: 6% and 7% and 7.4% and 11.7%
- Population Tubulin-Different-Phenotype (%) [5]: 5% and 8% and 1.41% and 1.78%
- Population Apoptotic (%) [6]: 78% and 77% and 57.94% and 60%
- Population Healthy Nuclei (%) [6]: 53% and 64% and 76.68% and 73.28%
- Population Hoechst High Intensity Objects (%) [6]: 5% and 6% and 0% and 0.4%
- Population Mitotic Cells (%) [6]: 40% [middle of 4 runs]
- Population Normal (%) [6]: 94% and 93% and 100% and 99.6%
- Population Pyknosed Nuclei (%) [6]: 19% and 16% and 18.03% and 22.27%
- Population Tubulin-Different-Phenotype (%) [6]: 14.92% [middle of 4 runs]

Structure (SMILES): O=c1cccc2n1C[C@@H]1CNC[C@H]2C1 [CYTISINICLINE]
- Population Apoptotic (%) [1]: 31.43% and 36.84%
- Population Fragmented Nuclei (%) [1]: 0.94% and 1.67%
- Population Healthy Nuclei (%) [1]: 90.87% and 87.78%
- Population Hoechst High Intensity Objects (%) [1]: 0%
- Population Membrane Permeable-Phenotype (%) [1]: 1.29% and 1.9%
- Population Mitochondria Different-Phenotype (%) [1]: 0% and 5.06%
- Population Mitotic Cells (%) [1]: 68.57% and 63.16%
- Population Normal (%) [1]: 100%
- Population Pyknosed Nuclei (%) [1]: 8.2% and 10.56%
- Population Tubulin-Different-Phenotype (%) [1]: 1.29% and 0%
- Total Cell Count [1]: 427 and 180
- Population Apoptotic (%) [2]: 50%
- Population Fragmented Nuclei (%) [2]: 0.98% and 7.59%
- Population Healthy Nuclei (%) [2]: 90.71% and 82.28%
- Population Hoechst High Intensity Objects (%) [2]: 0%
- Population Membrane Permeable-Phenotype (%) [2]: 1.35% and 0.77%
- Population Mitochondria Different-Phenotype (%) [2]: 0% and 6.92%
- Population Mitotic Cells (%) [2]: 50%
- Population Normal (%) [2]: 100%
- Population Pyknosed Nuclei (%) [2]: 8.31% and 10.13%
- Population Tubulin-Different-Phenotype (%) [2]: 1.62% and 1.54%
- Total Cell Count [2]: 409 and 158
- Population Apoptotic (%) [3]: 30.23% and 40%
- Population Fragmented Nuclei (%) [3]: 2.82% and 2.92%
- Population Healthy Nuclei (%) [3]: 89.59% and 86.67%
- Population Hoechst High Intensity Objects (%) [3]: 0%
- Population Membrane Permeable-Phenotype (%) [3]: 1.18% and 2.4%
- Population Mitochondria Different-Phenotype (%) [3]: 0% and 2.4%
- Population Mitotic Cells (%) [3]: 69.77% and 60%
- Population Normal (%) [3]: 100%
- Population Pyknosed Nuclei (%) [3]: 7.58% and 10.42%
- Population Tubulin-Different-Phenotype (%) [3]: 0.59% and 0.96%
- Total Cell Count [3]: 567 and 240
- Population Apoptotic (%) [4]: 32.61% and 45%
- Population Fragmented Nuclei (%) [4]: 0.88% and 4.81%
- Population Healthy Nuclei (%) [4]: 91.01% and 85.58%
- Population Hoechst High Intensity Objects (%) [4]: 0.18% and 0%
- Population Membrane Permeable-Phenotype (%) [4]: 0.97% and 1.69%
- Population Mitochondria Different-Phenotype (%) [4]: 0% and 3.37%
- Population Mitotic Cells (%) [4]: 67.39% and 55%
- Population Normal (%) [4]: 99.82% and 100%
- Population Pyknosed Nuclei (%) [4]: 8.11% and 9.62%
- Population Tubulin-Different-Phenotype (%) [4]: 2.13% and 1.69%
- Total Cell Count [4]: 568 and 208
- Population Apoptotic (%) [5]: 42.86% and 41.18%
- Population Fragmented Nuclei (%) [5]: 3.85% and 0.73%
- Population Healthy Nuclei (%) [5]: 89.27% and 86.8%
- Population Hoechst High Intensity Objects (%) [5]: 0% and 0.49%
- Population Membrane Permeable-Phenotype (%) [5]: 0.8% and 1.41%
- Population Mitochondria Different-Phenotype (%) [5]: 0.1% and 3.1%
- Population Mitotic Cells (%) [5]: 57.14% and 58.82%
- Population Normal (%) [5]: 100% and 99.51%
- Population Pyknosed Nuclei (%) [5]: 6.89% and 12.47%
- Population Tubulin-Different-Phenotype (%) [5]: 0.6% and 0.56%
- Total Cell Count [5]: 1118 and 411
- Population Apoptotic (%) [6]: 42.39% and 63.89%
- Population Fragmented Nuclei (%) [6]: 3.71% and 1.13%
- Population Healthy Nuclei (%) [6]: 87.55% and 88.7%
- Population Hoechst High Intensity Objects (%) [6]: 0%
- Population Membrane Permeable-Phenotype (%) [6]: 0.65% and 2.23%
- Population Mitochondria Different-Phenotype (%) [6]: 0.11% and 0.96%
- Population Mitotic Cells (%) [6]: 57.61% and 36.11%
- Population Normal (%) [6]: 100%
- Population Pyknosed Nuclei (%) [6]: 8.75% and 10.17%
- Population Tubulin-Different-Phenotype (%) [6]: 1.19% and 0.64%
- Total Cell Count [6]: 1052 and 354
